Source: ChEMBL document CHEMBL4020839, “Class I HDAC Inhibitors Display Different Antitumor Mechanism in Leukemia and Prostatic Cancer Cells Depending on Their p53 Status” (J Med Chem, 2018)
Calls of active or inactive are those of the source. No cut-off for these calls is given here.

Tests used:
Histone deacetylase 7 = target: T1, Histone deacetylase 7 (Homo sapiens, UniProt Q8WUI4); experiment: Inhibition of recombinant human N-terminal GST-tagged HDAC7 (518-end residues) expressed in baculovirus expression system using Boc-Lys(trifluoroacetyl)-AMC as substrate preincubated for 1 hr followed by substrate addition measured after 2 hrs by fluorescence assay
T1 sequence (Q8WUI4 whole entry): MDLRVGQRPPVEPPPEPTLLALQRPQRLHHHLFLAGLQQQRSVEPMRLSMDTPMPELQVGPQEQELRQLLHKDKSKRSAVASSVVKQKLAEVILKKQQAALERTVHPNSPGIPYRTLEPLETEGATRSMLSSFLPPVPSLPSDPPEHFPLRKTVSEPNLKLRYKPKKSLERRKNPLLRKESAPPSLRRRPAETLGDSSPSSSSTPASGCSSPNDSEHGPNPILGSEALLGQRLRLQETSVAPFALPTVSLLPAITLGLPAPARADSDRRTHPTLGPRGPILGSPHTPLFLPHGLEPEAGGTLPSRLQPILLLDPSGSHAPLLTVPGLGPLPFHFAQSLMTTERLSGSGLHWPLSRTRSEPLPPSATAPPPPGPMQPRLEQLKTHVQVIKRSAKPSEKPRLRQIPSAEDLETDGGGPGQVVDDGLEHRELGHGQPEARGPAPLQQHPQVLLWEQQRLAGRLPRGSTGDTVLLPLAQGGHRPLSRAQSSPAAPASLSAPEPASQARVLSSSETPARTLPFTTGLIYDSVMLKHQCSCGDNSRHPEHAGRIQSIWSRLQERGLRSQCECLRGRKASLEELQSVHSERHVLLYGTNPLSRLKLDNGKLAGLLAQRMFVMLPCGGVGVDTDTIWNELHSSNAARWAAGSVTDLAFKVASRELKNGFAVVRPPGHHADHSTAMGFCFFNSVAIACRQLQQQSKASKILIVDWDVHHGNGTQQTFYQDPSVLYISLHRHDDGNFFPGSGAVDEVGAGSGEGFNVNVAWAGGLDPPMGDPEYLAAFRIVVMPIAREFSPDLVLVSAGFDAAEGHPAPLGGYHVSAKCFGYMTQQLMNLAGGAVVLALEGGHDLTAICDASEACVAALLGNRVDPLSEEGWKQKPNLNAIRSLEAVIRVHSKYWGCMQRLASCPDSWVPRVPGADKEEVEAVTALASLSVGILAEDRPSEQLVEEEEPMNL
Procedure, shortened: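 Recombinant HDAC incubated with serial compound dilutions at 30 °C for 1 h. Reaction run 2 h at 30 °C, stopped with developer containing trypsin and TSA. Fluorescence read after 30 min at 360/460 nm. Inhibition relative to control wells; IC50 from variable-slope fit.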

MV4-11 [1] = experiment: Induction of apoptosis in human MV4-11 cells assessed as increase in cleaved PARP level at 1 to 2 uM after 24 hrs by Western blot method; type: functional, cell-based
Procedure, shortened: (§1)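 MV4-11 (1,500,000/well) or PC-3 (300,000/well) grown 12 h, then treated 24 h at 1 and 2 μM, with 5 μM SAHA as reference. RIPA lysis, sonication and centrifugation, BCA normalization. NuPAGE 4–12% Bis-Tris gel in MES, transfer, primary antibodies 1/1000 overnight at 4 °C. Actin as loading control.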

PC-3 = experiment: Induction of apoptosis in human PC3 cells assessed as increase in cleaved PARP level at 1 to 2 uM after 24 hrs by Western blot method; type: functional, cell-based; procedure, shortened: as §1
MV4-11 [2] = experiment: Downregulation of HDAC1 protein expression in human MV4-11 cells at 1 to 2 uM after 24 hrs by Western blot method; type: functional, cell-based; procedure, shortened: as §1
MV4-11 [3] = experiment: Cell cycle arrest in human MV4-11 cells assessed as accumulation at G1/S phase at 0.5 uM after 24 hrs by propidium iodide staining based flow cytometry; type: functional
Histone deacetylase 1 = Histone deacetylase 1 (Homo sapiens, UniProt Q13547); conditions: 0.25 to 2 uM
[4] = target: Histone deacetylase 3 (Homo sapiens) (UniProt O15379); conditions: 0.25 to 2 uM
Sequence of Histone deacetylase 3 (Homo sapiens) (O15379 whole entry): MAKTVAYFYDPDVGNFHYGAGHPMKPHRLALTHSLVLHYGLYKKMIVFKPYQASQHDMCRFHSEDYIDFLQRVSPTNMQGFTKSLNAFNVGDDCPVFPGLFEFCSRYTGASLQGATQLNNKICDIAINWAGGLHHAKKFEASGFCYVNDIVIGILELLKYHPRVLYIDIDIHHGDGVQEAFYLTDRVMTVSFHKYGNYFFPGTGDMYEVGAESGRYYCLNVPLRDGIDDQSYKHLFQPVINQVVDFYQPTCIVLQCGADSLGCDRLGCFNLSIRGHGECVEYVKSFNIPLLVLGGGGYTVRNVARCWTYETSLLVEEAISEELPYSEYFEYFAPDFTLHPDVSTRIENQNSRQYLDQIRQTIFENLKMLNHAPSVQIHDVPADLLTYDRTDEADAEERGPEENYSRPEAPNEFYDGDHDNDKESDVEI

Sequence of Histone deacetylase 1 (Q13547 whole entry): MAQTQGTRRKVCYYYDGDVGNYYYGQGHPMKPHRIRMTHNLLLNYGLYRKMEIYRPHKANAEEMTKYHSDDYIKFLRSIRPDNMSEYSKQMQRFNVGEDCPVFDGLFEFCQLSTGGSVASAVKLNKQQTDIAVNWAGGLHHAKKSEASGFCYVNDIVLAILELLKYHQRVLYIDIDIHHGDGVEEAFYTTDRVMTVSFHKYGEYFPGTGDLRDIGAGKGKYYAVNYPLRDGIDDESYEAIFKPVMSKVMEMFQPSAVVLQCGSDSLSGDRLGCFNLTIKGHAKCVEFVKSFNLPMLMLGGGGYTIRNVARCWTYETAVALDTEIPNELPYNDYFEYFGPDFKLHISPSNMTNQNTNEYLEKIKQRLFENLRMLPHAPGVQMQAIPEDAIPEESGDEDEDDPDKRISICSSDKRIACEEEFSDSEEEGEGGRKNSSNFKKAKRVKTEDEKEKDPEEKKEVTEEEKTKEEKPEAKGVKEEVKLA

IC50 (Histone deacetylase 7): > 50 µM
inhibition (Histone deacetylase 1): Active
inhibition [4]: Active
SMILES: CCCNNC(=O)c1ccc(NC(=O)[C@H](Cc2c[nH]c3ccccc23)NC(=O)c2ccc(OC)cc2)cc1
Activity (MV4-11 [1]): Active
Activity (PC-3): inactive
Activity (MV4-11 [2]): inactive
Activity (MV4-11 [3]): Active
